Assay results reported in ChEMBL document CHEMBL1132470, “Structure-activity relationships of novel 2-substituted quinazoline antibacterial agents” (1999).
In brackets after ≈: the same amount, converted by molar mass.

Tests used:
Type in all cases: functional
Escherichia coli [1] = assay: Antibacterial activity against Escherichia coli
Streptococcus pyogenes [2] = assay: Antibacterial activity against Streptococcus pyogenes (#14289)
Summary of the method: (§1)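 Run as a duplicate broth microdilution in Todd-Hewitt broth. An overnight culture was added to compound in 4% DMSO in water, giving about 10⁵-10⁶ CFU/well, and incubated at 37 °C. Growth was read as A595 at 24 h. MIC is given as a concentration range: complete inhibition at the upper concentration, viable cells at the lower. Ampicillin and tetracycline served as controls.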

Streptococcus pyogenes [3] = assay: Antibacterial activity against Streptococcus pyogenes; summary of the method: as §1
Escherichia coli [4] = assay: Antibacterial activity against Escherichia coli (#25922)
Summary of the method: (§2)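 Bacteria were grown in nutrient broth at 37 °C. An overnight culture was added to compound in 4% DMSO/water, giving about 10⁵-10⁶ CFU/well, in duplicate. Absorbance at 595 nm was read after 24 h. MIC is reported as a range between the lowest concentration with complete growth inhibition and the next lower concentration with viable cells. Ampicillin and tetracycline were positive controls.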

Enterococcus faecalis = assay: Antibacterial activity against Enterococcus faecalis (#29212); summary of the method: as §1
Klebsiella pneumoniae = assay: Antibacterial activity against Klebsiella pneumoniae (#13883); summary of the method: as §2
Staphylococcus aureus = assay: Antibacterial activity against Staphylococcus aureus (#13709)
Summary of the method: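 Trypticase soy broth culture was grown at 37 °C. The overnight suspension was mixed with compound in 4% DMSO in water, giving a final inoculum of about 10⁵-10⁶ CFU/well, in duplicate. Growth was read as A595 after 24 h. MIC is a concentration range, full inhibition at the higher and viability at the lower. Ampicillin and tetracycline were included as controls.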

Streptococcus pyogenes [5] = assay: Antibacterial activity against Streptococcus pyogenes (#49399)

| SMILES | MIC (Escherichia coli [1]) | MIC (Streptococcus pyogenes [3]) | further results |
| --- | --- | --- | --- |
| COc1cc2nc(N3CCC(Nc4nc(N)c(C(=O)O)nc4Cl)CC3)nc(N)c2cc1OC | > 100 µM |  | MIC (Streptococcus pyogenes [2]): > 100 µM |
| O=C(O)c1ccc(NC2CCN(C(=O)c3ccc4ccccc4c3)CC2)cc1 | > 25 µM | > 25 µM |  |
| COc1cc2nc(N3CCC(Nc4ccc(C(=O)O)cc4)CC3)nc(Nc3ccc(C)cc3)c2cc1OC | > 20 µM | > 20 µM |  |
| COc1cc2nc(N3CCC(Nc4ccc(C(=O)OC(C)(C)C)cc4)CC3)nc(Nc3ccc(C)cc3)c2cc1OC | 10 µM (≈ 5.7 µg/mL) | 2.5 µM (≈ 1.42 µg/mL) |  |
| COC(=O)c1ccc(NC2CCN(c3nc(N)c4cc(OC)c(OC)cc4n3)CC2)cc1 | 5 µM (≈ 2.19 µg/mL) | 5 µM (≈ 2.19 µg/mL) | MIC (Escherichia coli [4]): > 100 µM; MIC (Enterococcus faecalis): 20 µM (≈ 8.75 µg/mL); MIC (Klebsiella pneumoniae): > 100 µM; MIC (Staphylococcus aureus): > 100 µM; MIC (Streptococcus pyogenes [5]): 5 µM (≈ 2.19 µg/mL) |
| CC(C)(C)OC(=O)c1ccc(NC2CCN(c3nc(N)c4ccccc4n3)CC2)cc1 | < 100 µM | < 100 µM |  |
| COc1cc2nc(N3CCC(Nc4ccc(C(=O)O)cc4)CC3)nc(OC)c2cc1OC | > 20 µM | > 20 µM |  |
| COc1ccc2[nH]c(N3CCC(Nc4ccc(C(=O)OC(C)(C)C)cc4)CC3)nc2c1 | > 100 µM | > 100 µM |  |
| O=C(O)c1ccc(NC2CCN(S(=O)(=O)c3ccc4ccccc4c3)CC2)cc1 | > 25 µM | > 25 µM |  |
| O=C(O)c1ccc(NC2CCN(c3ccc4ccccc4c3)CC2)cc1 | > 25 µM | > 25 µM |  |
| COC(=O)c1ccc(NC2CCN(Cc3ccccc3)CC2)cc1 | > 25 µM | > 25 µM |  |
| CC(C)(C)OC(=O)c1ccc(NC2CCN(S(=O)(=O)c3ccc4ccccc4c3)CC2)cc1 | > 25 µM | > 25 µM |  |
| COC(=O)c1ncc(NC2CCN(c3nc(N)c4cc(OC)c(OC)cc4n3)CC2)nc1N | > 50 µM |  | MIC (Streptococcus pyogenes [2]): > 50 µM |
| CC(C)(C)OC(=O)c1ccc(NC2CCN(c3ncccn3)CC2)cc1 | > 25 µM | > 25 µM |  |
| CC(C)(C)OC(=O)c1ccc(NC2CCN(c3ccc4ccccc4c3)CC2)cc1 | > 25 µM | > 25 µM |  |
| COc1cc2cnc(N3CCC(Nc4ccc(C(=O)O)cc4)CC3)nc2cc1OC | > 20 µM | > 20 µM |  |
| COc1cc2nc(N3CCC(Nc4ccc(C(=O)OC(C)(C)C)cc4[N+](=O)[O-])CC3)nc(N)c2cc1OC | 25 µM (≈ 13.1 µg/mL) |  | MIC (Streptococcus pyogenes [2]): 50 µM (≈ 26.2 µg/mL) |
| COc1cc2nc(N3CCC(Nc4cnc(C(=O)O)c(N)n4)CC3)nc(N)c2cc1OC | > 25 µM | > 25 µM |  |
| CC(C)(C)OC(=O)c1ccc(NC2CCNCC2)cc1 | > 25 µM | > 25 µM |  |
| COc1cc2cnc(N3CCC(Nc4ccc(C(=O)OC(C)(C)C)cc4)CC3)nc2cc1OC | > 20 µM | > 20 µM |  |

| SMILES | MIC (Escherichia coli [1]) | MIC (Streptococcus pyogenes [3]) | further results |
| --- | --- | --- | --- |
| CC(C)(C)OC(=O)c1ccc(NC2CCN(C(=O)c3ccc4ccccc4c3)CC2)cc1 | > 25 µM | > 25 µM |  |
| COC(=O)c1nc(Cl)c(NC2CCN(Cc3ccccc3)CC2)nc1N | > 50 µM |  | MIC (Streptococcus pyogenes [2]): > 50 µM |
| COc1cc2nc(N3CCC(Nc4ccc(C(=O)O)cc4)CC3)nc(O)c2cc1OC | > 20 µM | > 20 µM |  |
| Nc1nc(N2CCC(Nc3ccc(C(=O)O)cc3)CC2)nc2ccccc12 | > 100 µM | > 100 µM |  |
| COc1cc2nc(N3CCC(Nc4ccc(C(=O)O)cc4)CC3)nc(N)c2cc1OC | 0.4 µM (≈ 0.169 µg/mL) | > 25 µM | MIC (Escherichia coli [4]): 60 µM (≈ 25.4 µg/mL); MIC (Enterococcus faecalis): > 100 µM; MIC (Klebsiella pneumoniae): 6 µM (≈ 2.54 µg/mL); MIC (Staphylococcus aureus): 6 µM (≈ 2.54 µg/mL); MIC (Streptococcus pyogenes [5]): > 25 µM |
| COC(=O)c1nc(Cl)c(NC2CCNCC2)nc1N | > 25 µM |  | MIC (Streptococcus pyogenes [2]): > 25 µM |
| COc1cc2nc(N3CCC(Nc4ccc(C(=O)OC(C)(C)C)cc4)CC3)nc(N)c2cc1OC | 6 µM (≈ 2.88 µg/mL) | 3 µM (≈ 1.44 µg/mL) | MIC (Escherichia coli [4]): > 100 µM; MIC (Enterococcus faecalis): 6 µM (≈ 2.88 µg/mL); MIC (Klebsiella pneumoniae): > 100 µM; MIC (Staphylococcus aureus): > 100 µM; MIC (Streptococcus pyogenes [5]): 6 µM (≈ 2.88 µg/mL) |
| COC(=O)c1nc(Cl)c(NC2CCN(C(=O)OC(C)(C)C)CC2)nc1N | > 25 µM |  | MIC (Streptococcus pyogenes [2]): > 25 µM |
| COC(=O)c1nc(Cl)c(NC2CCN(c3nc(N)c4cc(OC)c(OC)cc4n3)CC2)nc1N | > 25 µM |  | MIC (Streptococcus pyogenes [2]): 12 µM (≈ 5.87 µg/mL) |
| COc1cc2nc(N3CCC(Nc4ccc(C(=O)O)cn4)CC3)nc(N)c2cc1OC | > 50 µM | > 50 µM |  |
| COc1cc2nc(N3CCC(Nc4ccc(C(=O)OC(C)(C)C)cc4)CC3)nc(O)c2cc1OC | > 100 µM | > 100 µM |  |
| COC(=O)c1ccc(NC2CCN(c3nc(N)c4cc(OC)c(OC)cc4n3)CC2)nc1 | > 50 µM | 25 µM (≈ 11 µg/mL) |  |
| O=C(O)c1ccc(NC2CCN(c3ncccn3)CC2)cc1 | > 25 µM | > 25 µM |  |
| COc1ccc2[nH]c(N3CCC(Nc4ccc(C(=O)O)cc4)CC3)nc2c1 | > 25 µM | > 25 µM |  |
| COc1cc2nc(N3CCC(Nc4ccc(C(=O)O)cc4[N+](=O)[O-])CC3)nc(N)c2cc1OC | > 20 µM |  | MIC (Streptococcus pyogenes [2]): > 20 µM |
| COC(=O)c1nc(Cl)c(NNc2nc(N)c3cc(OC)c(OC)cc3n2)nc1N | > 50 µM |  | MIC (Streptococcus pyogenes [2]): > 50 µM |
| COc1cc2nc(N3CCC(Nc4ccc(C(=O)OC(C)(C)C)cc4)CC3)nc(OC)c2cc1OC | < 100 µM | < 100 µM |  |
| CC(C)(C)OC(=O)c1ccc(NC2CCN(Cc3ccccc3)CC2)cc1 | > 25 µM | > 25 µM |  |
| O=C(O)c1ccc(NC2CCN(Cc3ccccc3)CC2)cc1 | > 25 µM | > 25 µM |  |
